A short description of data set [1]: Cytotoxicity against human MDA-MB-231 cells assessed as reduction in cell viability after 24 hrs by MTS assay. The data set is classed as cell-based. A digest of the protocol:
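Cells are seeded at 10^4/well in 5% FBS/DMEM and grown 24 h at 37 °C, 5% CO2. They are then exposed 24 h to 1, 5, 10 or […] μM compound or vehicle (0.25% DMSO in PBS), with 5 wells per concentration. MTS is added for 30 min and absorbance read at 490 nm. The maximum non-toxic concentration is judged against vehicle, mean of five repeats.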

In data set [2] the target is T1, Sodium channel protein type 5 subunit alpha (Homo sapiens, UniProt Q14524). In words: Inhibition of neonatal Nav1.5 in human MDA-MB-231 cells assessed as reduction in inward sodium peak current at 10 uM at -100 mV holding potential after 5 to 10 mins by whole cell patch clamp method relative to control. The settings on record: MDA-MB-231, human. The format is cell-based. The gist of the method:
(§1)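 Whole-cell voltage clamp is used, with capacitance and series resistance compensated 60% and P/2 leak subtraction. Cells are perifused with PSS (mM: NaCl 140, KCl 4, MgCl2 1, CaCl2 2, NaH2PO4 0.33, glucose 11.1, HEPES 10; pH 7.4), with or without compound (final 0.2% DMSO), for 5–10 min. Peak INa is evoked by 30 ms steps from −100 to −5 mV. Percent block is taken from peak current. The concentration-response over 0.1–100 μM is Hill-fitted.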
Target sequence in this assay (Q14524 whole entry, the tested form may be a part): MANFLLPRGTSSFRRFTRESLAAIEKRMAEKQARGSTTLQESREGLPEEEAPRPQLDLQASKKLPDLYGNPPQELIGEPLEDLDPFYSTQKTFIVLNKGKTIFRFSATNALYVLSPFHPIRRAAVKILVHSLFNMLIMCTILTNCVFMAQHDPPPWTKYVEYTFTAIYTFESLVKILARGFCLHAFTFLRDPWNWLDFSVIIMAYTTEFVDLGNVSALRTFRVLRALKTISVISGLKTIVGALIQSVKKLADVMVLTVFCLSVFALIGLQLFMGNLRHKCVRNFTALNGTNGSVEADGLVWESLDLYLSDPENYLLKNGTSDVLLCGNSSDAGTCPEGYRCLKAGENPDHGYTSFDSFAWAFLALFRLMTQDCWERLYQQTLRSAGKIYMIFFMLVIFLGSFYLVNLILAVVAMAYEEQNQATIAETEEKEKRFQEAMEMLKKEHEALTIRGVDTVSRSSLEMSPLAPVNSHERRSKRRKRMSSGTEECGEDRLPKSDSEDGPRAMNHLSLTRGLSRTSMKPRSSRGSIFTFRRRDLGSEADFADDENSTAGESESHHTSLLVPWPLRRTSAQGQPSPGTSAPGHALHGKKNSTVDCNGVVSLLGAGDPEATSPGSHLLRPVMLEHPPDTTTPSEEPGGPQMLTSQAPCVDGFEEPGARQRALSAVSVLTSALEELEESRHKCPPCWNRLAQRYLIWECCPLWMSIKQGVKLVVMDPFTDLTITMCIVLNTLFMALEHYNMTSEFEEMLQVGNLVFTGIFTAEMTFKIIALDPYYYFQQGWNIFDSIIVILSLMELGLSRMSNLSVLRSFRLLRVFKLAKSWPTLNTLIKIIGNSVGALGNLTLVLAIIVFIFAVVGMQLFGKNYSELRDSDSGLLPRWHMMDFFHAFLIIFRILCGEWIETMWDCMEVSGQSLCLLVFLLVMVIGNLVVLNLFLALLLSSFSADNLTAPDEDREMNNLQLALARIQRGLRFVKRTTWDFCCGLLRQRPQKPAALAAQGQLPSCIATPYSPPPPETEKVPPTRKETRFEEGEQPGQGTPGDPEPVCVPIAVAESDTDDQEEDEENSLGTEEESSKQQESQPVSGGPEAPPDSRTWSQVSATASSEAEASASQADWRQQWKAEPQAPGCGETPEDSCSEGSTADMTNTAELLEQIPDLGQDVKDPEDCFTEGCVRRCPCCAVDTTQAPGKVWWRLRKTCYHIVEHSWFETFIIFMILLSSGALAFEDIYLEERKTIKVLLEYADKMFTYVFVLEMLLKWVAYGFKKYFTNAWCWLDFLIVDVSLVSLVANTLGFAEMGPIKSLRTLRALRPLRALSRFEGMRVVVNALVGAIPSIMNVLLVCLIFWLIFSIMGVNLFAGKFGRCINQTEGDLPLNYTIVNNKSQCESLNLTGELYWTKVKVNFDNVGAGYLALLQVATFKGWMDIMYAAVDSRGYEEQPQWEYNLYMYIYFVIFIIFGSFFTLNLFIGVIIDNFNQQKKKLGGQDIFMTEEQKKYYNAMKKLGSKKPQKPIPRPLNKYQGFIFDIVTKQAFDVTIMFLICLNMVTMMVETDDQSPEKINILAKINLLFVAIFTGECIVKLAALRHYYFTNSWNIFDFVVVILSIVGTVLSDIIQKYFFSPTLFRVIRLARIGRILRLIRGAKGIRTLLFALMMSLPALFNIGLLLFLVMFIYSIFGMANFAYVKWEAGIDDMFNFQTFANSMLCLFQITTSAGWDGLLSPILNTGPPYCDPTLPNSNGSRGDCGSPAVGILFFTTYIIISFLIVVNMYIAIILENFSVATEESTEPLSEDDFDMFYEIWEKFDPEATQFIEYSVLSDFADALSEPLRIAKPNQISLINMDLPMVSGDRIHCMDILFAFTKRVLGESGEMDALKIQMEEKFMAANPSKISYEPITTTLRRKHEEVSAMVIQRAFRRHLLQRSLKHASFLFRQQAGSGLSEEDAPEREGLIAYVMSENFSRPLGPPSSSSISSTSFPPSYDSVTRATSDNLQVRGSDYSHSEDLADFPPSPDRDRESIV

For data set [3], the target named is T1, Sodium channel protein type 5 subunit alpha. In words: Inhibition of neonatal Nav1.5 in human MDA-MB-231 cells assessed as reduction in inward sodium peak current at 1 uM at -100 mV holding potential after 5 to 10 mins by whole cell patch clamp method relative to control. The conditions noted are these: MDA-MB-231, human. The format is cell-based. The gist of the method:
(§2)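 Whole-cell voltage clamp on MDA-MB-231 cells grown in 5% FBS DMEM, with 60% capacitance and series-resistance compensation and P/2 leak subtraction. Cells were perifused with PSS (mM: NaCl 140, KCl 4, MgCl2 1, CaCl2 2, NaH2PO4 0.33, glucose 11.1, HEPES 10; pH 7.4) with 0.2% DMSO, and compound was applied 5–10 min (final 0.1–100 μM). Peak INa was evoked by 30 ms steps from −100 to −5 mV. Percent block was taken against control, followed by wash-out.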
(Patch clamp records ionic current or voltage across a cell membrane.)
Target sequence in this assay (Q14524 whole entry, the tested form may be a part): as above

Data set [4] concerns MDA-MB-231. In words: Anti-invasive activity against human MDA-MB-231 cells at 1 uM after 24 hrs by Hema staining based microscopic method relative to control. The conditions noted are these: MDA-MB-231, 24 h. The format is functional. The gist of the method: (§3)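 Matrigel-coated transwell invasion chambers are hydrated 2 h at 37 °C, with 5% FBS/DMEM above and 10% FBS/DMEM below as chemoattractant. 4 × 10^4 cells go in the upper chamber. Compound or vehicle (0.2% DMSO in PBS) is added to both chambers. After 24 h at 37 °C, 5% CO2, invaded cells are fixed, Hema-stained and counted in five membrane regions. Counts are normalized to solvent control, mean ± SD.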

The target of data set [5] is T1, Sodium channel protein type 5 subunit alpha. Description: Irreversible inhibition of neonatal Nav1.5 in human MDA-MB-231 cells assessed as reduction in sodium peak current elecited for membrane depolarization from -100 mV to -5 mV at -100 mV holding potential treated for 5 to 10 mins followed by compound washout by whole cell patch clamp method relative to control. The format is cell-based. The gist of the method:
as §2
Target sequence in this assay (Q14524 whole entry, the tested form may be a part): as above

The target is the same in data set [6]. In words: Inhibition of neonatal Nav1.5 in human MDA-MB-231 cells assessed as reduction in inward sodium peak current at -100 mV holding potential after 5 to 10 mins by whole cell patch clamp method. The data set is classed as cell-based. A digest of the protocol: as §1
Target sequence in this assay (Q14524 whole entry, looked up, the tested form may be a part): as the sequence (Q14524 whole entry, the tested form may be a part) above
For data set [7] the target is unchanged. Description: Inhibition of neonatal Nav1.5 in human MDA-MB-231 cells assessed as reduction in inward sodium peak current at 100 uM at -100 mV holding potential after 5 to 10 mins by whole cell patch clamp method relative to control. The data set is classed as cell-based. The settings on record: MDA-MB-231, human. A digest of the protocol:
as §2
Target sequence in this assay (Q14524 whole entry, the tested form may be a part): as above

For data set [8] the target is unchanged. Description: Inhibition of neonatal Nav1.5 in human MDA-MB-231 cells assessed as reduction in inward sodium peak current by measuring half activation potential at 10 uM at -100 mV holding potential after 5 to 10 mins by whole cell patch clamp method (reference value: -33 +/- 1.2 mV). The conditions noted are these: mda-mb-231, 10 µM. The format is cell-based.
Target sequence in this assay (Q14524 whole entry, the tested form may be a part): as above

Data set [9] shares this target. In words: Inhibition of neonatal Nav1.5 in human MDA-MB-231 cells assessed as reduction in inward sodium peak current by measuring half inactivation potential at 10 uM at -100 mV holding potential after 5 to 10 mins by whole cell patch clamp method (reference value: -71.6 +/- 0.4 mV). The conditions noted are these: mda-mb-231, 10 µM. The data set is classed as cell-based.
Target sequence in this assay (Q14524 whole entry, the tested form may be a part): as above

In data set [10] the test system is MDA-MB-231. In words: Anti-invasive activity against human MDA-MB-231 cells at 0.1 uM after 24 hrs by Hema staining based microscopic method relative to control. The conditions noted are these: MDA-MB-231, 24 h. The data set is classed as functional. A digest of the protocol: as §3
Data set [11] deals with MDA-MB-231. The conditions noted are these: Homo sapiens, 30 uM.
The target in data set [12] is T1, Sodium channel protein type 5 subunit alpha. In words: Inhibition of neonatal Nav1.5 in human MDA-MB-231 cells assessed as reduction in inward sodium peak current by measuring half activation potential at 10 uM at -100 mV holding potential after 5 to 10 mins by whole cell patch clamp method (reference value: -30.7 +/- 0.9 mV). The format is cell-based. The conditions noted are these: mda-mb-231, 10 µM.

For data set [13] the target is unchanged. Description: Inhibition of neonatal Nav1.5 in human MDA-MB-231 cells assessed as reduction in inward sodium peak current by measuring half inactivation potential at 10 uM at -100 mV holding potential after 5 to 10 mins by whole cell patch clamp method (reference value: -66 +/- 2.5 mV). The data set is classed as cell-based. The conditions noted are these: mda-mb-231, 10 µM.

Data set [14] has the same target. In words: Reversible inhibition of neonatal Nav1.5 in human MDA-MB-231 cells assessed as reduction in sodium peak current elecited for membrane depolarization from -100 mV to -5 mV by measuring remaining current amplitude at 0.1 to 100 uM at -100 mV holding potential treated for 5 to 10 mins followed by compound washout by whole cell patch clamp method relative to control.

The values below come from ChEMBL document CHEMBL4219233, “Discovery and evaluation of nNav1.5 sodium channel blockers with potent cell invasion inhibitory activity in breast cancer cells” (Bioorg Med Chem, 2018).

Some results are limits rather than exact numbers.

Consider `Fc1ccc(C(CCCNCCCc2ccccc2)c2ccc(F)cc2)cc1`, for which the MNTC at 24 h in data set [1] worked out at 10 µM. The inhibition (in general, the drop in the measured response relative to a control, in per cent) at 10 µM in [2] is 30%.

`Fc1ccc(C(CCCNCCCN2CCCCC2)c2ccc(F)cc2)cc1`: the MNTC at 24 h in [1] came out at 5 µM. Moreover, the inhibition at 10 µM in data set [2] was 50%. Also, the inhibition at 1 µM in data set [3] was found to be 34.9%; in the data set on MDA-MB-231 [4], 30.3%. Besides, the “inhibition (INH)” value in [5] is listed as “Dose-dependent effect”. In addition, in data set [6], the 50% inhibitory concentration (IC50) (as a rule, the point on the concentration scale where inhibition reaches its midpoint) was 4.8 µM. Further, the inhibition at 100 µM in [7] is over 95%. The figures for the V1/2 in [8] and in data set [9] were -34.9 mV and -88.6 mV, respectively. Further, 0.1 µM produced 20% inhibition in the data set with MDA-MB-231 [10].

For `CC(C)(C)CCCCNCCCN1CCCCC1`, the MNTC at 24 h in [1] is 10 µM. In [2], the inhibition at 10 µM turned out to be 30%.

With `NC1=N[C@H](O)[C@H]2[C@H]3O[C@]4(O)O[C@@H]([C@@H](O)[C@@]2(N1)[C@@H]4O)[C@]3(O)CO` [TETRODOTOXIN], in [1], the MNTC at 24 h worked out at 30 µM. In addition, the inhibition in the data set on MDA-MB-231 [11] stood at 31.5%.

On to `Fc1ccc(C(CCCNCCc2ccccc2)c2ccc(F)cc2)cc1`, for which the MNTC at 24 h in data set [1] was 10 µM. For the same compound, in data set [2], the inhibition at 10 µM turned out to be 30%.

For the compound `Fc1ccc(CCCCNCCCN2CCCCC2)cc1`, the MNTC at 24 h in [1] was over 25 µM. In data set [2], the inhibition at 10 µM was determined as 60%. Besides, the figures for the inhibition at 1 µM (in [3]; with MDA-MB-231 [4]) were 25% and 28%, respectively. For the same compound, the IC50 in data set [6] came out at 5.9 µM. Moreover, the inhibition at 100 µM in data set [7] is over 95%. Further, the values for the V1/2 in data set [12] and in data set [13] were -36.8 mV and -77.5 mV, respectively. The same compound showed an inhibition at 0.1 µM in the data set on MDA-MB-231 [10] of 20%. Further, the Activity in data set [14] is on record as 17.4%.
